Assay results: PMC8359308 (Clinical Pharmacology in Drug Development, 2020)
Read-outs that look alike come from different tables or passages of the source.

Experiments:
[1] = mostly normal hepatic function or mild hepatic impairment; cited from earlier work
[2] = format: in vivo, human; settings: for AUC(0-inf) / AUC(0-t) / Tmax: po, total glasdegib; for AUC(0-inf): AUCinf; for AUC(0-inf) / AUC(0-t) / Tmax / CL/F, total glasdegib / Cmax, total glasdegib: single oral 100 mg, fasted; for AUC(0-t): AUClast; for Tmax: median (range)
How it was run: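 Single oral 100 mg tablet dose of test compound after ≥10 h fast, with about 240 mL water and no food for 4 h. Plasma drawn predose and 1–120 h post-dose, total drug measured by validated LC-MS/MS. AUCinf (AUClast + Clast/kel, linear/log trapezoidal) and observed Cmax came from noncompartmental analysis. Log-transformed values were compared by one-way ANOVA (unequal variance), giving adjusted GMR versus normal-function controls with 90% CI.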

[3] = rifampin coadministered versus glasdegib alone; cited from earlier work
[4] = food with high calories and high fat content or concurrent rabeprazole; cited from earlier work
[5] = ketoconazole coadministered versus glasdegib alone; cited from earlier work
[6] = cited from earlier work
[7] = Unbound fraction in plasma by equilibrium dialysis; format: in vitro ADME, human; settings: for f u (fraction of unbound drug in plasma): geometric mean (%CV); for f u in plasma: statistic not given
[8] = system: cytochrome P450 (CYP) 3A4/5; settings: human hepatocytes, reaction phenotyping; cited from earlier work
[9] = Safety assessment after single oral 100 mg dose; format: in vivo, human; settings: all 24 participants
How it was run: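 Participants were confined from day -1 through day 6, with telephone follow-up 28–35 days post-dose. AEs, laboratory values, physical examination, vital signs, ECGs and concomitant medications were monitored throughout. AEs were treatment-emergent if onset or worsening came after dosing and before follow-up, and were coded with MedDRA 22.0. Baseline was the last predose measurement. Analysis was descriptive.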

[10] = Phase I single-dose pharmacokinetics of unbound plasma glasdegib; format: in vivo, human; settings: single oral 100 mg, fasted
How it was run: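 Single oral 100 mg tablet with about 240 mL water after a fast of at least 10 h, with no food for 4 h post-dose. Unbound samples were taken predose and at 1, 2 and 4 h. K2EDTA plasma was dialysed against PBS to equilibrium (6 h). Sertraline (300 ng/mL) served as positive control and glasdegib (100 ng/mL) as dialysis QC. Samples were read by LC-MS/MS (LLQ 1 ng/mL). Unbound parameters = fu × total noncompartmental values.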

[11] = human, plasma, 100 mg, moderate hepatic impairment (n = 8), arithmetic mean ± SD
[12] = human, plasma, 100 mg, moderate hepatic impairment (n = 8), geometric mean (%CV)
[13] = human, plasma, 100 mg, normal hepatic function (n = 8), arithmetic mean ± SD
[14] = human, plasma, 100 mg, normal hepatic function (n = 8), geometric mean (%CV)
[15] = human, plasma, 100 mg, severe hepatic impairment (n = 8), arithmetic mean ± SD
[16] = human, plasma, 100 mg, severe hepatic impairment (n = 8), geometric mean (%CV)
[17] = severe hepatic impairment cohort
[18] = moderate hepatic impairment (n = 8), arithmetic mean ± SD
[19] = moderate hepatic impairment (n = 8), geometric mean (%CV)
[20] = normal hepatic function (n = 8), arithmetic mean ± SD
[21] = normal hepatic function (n = 8), geometric mean (%CV)
[22] = severe hepatic impairment (n = 8), arithmetic mean ± SD
[23] = severe hepatic impairment (n = 8), geometric mean (%CV)

For `CN1CC[C@@H](NC(=O)Nc2ccc(C#N)cc2)C[C@@H]1c1nc2ccccc2[nH]1` [glasdegib], the “baseline hepatic function as covariate for variation in glasdegib PK” value [1] is listed as “not a statistically significant covariate”, the half-life ([2]; human, plasma, oral, 100 mg, mean terminal half-life, range across all hepatic function groups) is listed as 18.4 to 20.7 h and the AUC(0-inf) [2, 11] is listed as 12300 ± 3500 ng·h/mL. The AUC(0-inf) [2, 12] was 11900 ng·h/mL, the AUC(0-inf) [2, 13] was 11900 ± 6100 ng·h/mL and the AUC(0-inf) [2, 14] was 10700 ng·h/mL. It also gave an AUC(0-inf) [2, 15] of 8660 ± 3130 ng·h/mL, an AUC(0-inf) [2, 16] of 8110 ng·h/mL and an AUC(0-t) [2, 11] of 12200 ± 3460 ng·h/mL. It also gave an AUC(0-t) [2, 12] of 11800 ng·h/mL, an AUC(0-t) [2, 13] of 11800 ± 6080 ng·h/mL and an AUC(0-t) [2, 14] of 10600 ng·h/mL. For the same compound, the AUC(0-t) [2, 15] was 8480 ± 3100 ng·h/mL, the AUC(0-t) [2, 16] was 7940 ng·h/mL and the Tmax ([2]; human, plasma, 100 mg, moderate hepatic impairment (n = 8)) was 2.5 h. For the same compound, the Tmax ([2]; human, plasma, 100 mg, normal hepatic function (n = 8)) was 1.5 h, the Tmax ([2]; human, plasma, 100 mg, severe hepatic impairment (n = 8)) was 1 h and the “reduction in AUCinf versus normal hepatic function, total glasdegib” value [2, 17] was 24%. The “reduction in Cmax versus normal hepatic function, total glasdegib” value [2, 17] was 42%, the “CL/F, total glasdegib” value [2, 18] was 8.8 ± 2.8 L/h and the “Cmax, total glasdegib” value [2, 18] was 899.8 ± 215.7 ng/mL. For the same compound, the “CL/F, total glasdegib” value [2, 19] was 8.4 (31) L/h, the “Cmax, total glasdegib” value [2, 19] was 875.9 (26) ng/mL and the “CL/F, total glasdegib” value [2, 20] was 10.2 ± 4.3 L/h. The “Cmax, total glasdegib” value [2, 20] was 989.9 ± 373.1 ng/mL, the “CL/F, total glasdegib” value [2, 21] was 9.3 (49) L/h and the “Cmax, total glasdegib” value [2, 21] was 924.4 (43) ng/mL. The “CL/F, total glasdegib” value [2, 22] was 13.3 ± 5.8 L/h, the “Cmax, total glasdegib” value [2, 22] was 612.0 ± 342.8 ng/mL and the “CL/F, total glasdegib” value [2, 23] was 12.3 (42) L/h. For the same compound, the “Cmax, total glasdegib” value [2, 23] was 536.3 (59) ng/mL, the “decrease in glasdegib AUCinf” value [3] was “approximately 70%” and the “decrease in glasdegib Cmax” value [3] was 35%. The “effect on glasdegib exposure” value [4] was “minimal effect”, the “increase in glasdegib AUCinf” value [5] was 2.4 fold and the “increase in glasdegib Cmax” value [5] was 1.4 fold. The “dose proportionality of pharmacokinetics” value [6] was “linear dose‐proportional pharmacokinetics”, the mean half-life ([6]; clinical dose of 100 mg once daily) was 17.4 h and the unbound in plasma ([6]; plasma protein binding, moderately to highly bound) was under 10%. The “f u (fraction of unbound drug in plasma)” value ([7]; moderate hepatic impairment (n = 8)) was 0.08 (7), the “f u in plasma” value ([7]; moderate hepatic impairment group) was 0.08 and the “f u (fraction of unbound drug in plasma)” value ([7]; normal hepatic function (n = 8)) was 0.08 (16). For the same compound, the “f u in plasma” value ([7]; normal hepatic function cohort) was 0.08, the “f u (fraction of unbound drug in plasma)” value ([7]; severe hepatic impairment (n = 8)) was 0.12 (15) and the “f u in plasma” value ([7]; severe hepatic impairment group) was 0.12. The “higher f u compared with the normal function cohort” value ([7]; severe impairment cohort) was 50%, the “enzyme in glasdegib biotransformation” value [8] was “major enzyme” and the “clinically significant changes in laboratory values, vital signs, or ECGs” value [9] was “no clinically significant changes in vital signs or ECGs”. The “deaths, serious AEs, severe treatment-emergent AEs, discontinuations” value [9] was “no deaths, serious AEs, severe treatment‐emergent AEs, discontinuations from the study”, the “CLu/F, unbound glasdegib” value [10, 18] was 104.6 ± 34.6 L/h and the “CLu/F, unbound glasdegib” value [10, 19] was 100.2 (31) L/h. For the same compound, the “CLu/F, unbound glasdegib” value [10, 20] was 124.7 ± 43.5 L/h, the “CLu/F, unbound glasdegib” value [10, 21] was 118.4 (35) L/h and the “CLu/F, unbound glasdegib” value [10, 22] was 111.9 ± 58.1 L/h. The “CLu/F, unbound glasdegib” value [10, 23] was 101.6 (47) L/h.
